One data set has as its target T1, ABCG2 (Homo sapiens, UniProt Q9UNQ0).
T1 sequence (Q9UNQ0 whole entry): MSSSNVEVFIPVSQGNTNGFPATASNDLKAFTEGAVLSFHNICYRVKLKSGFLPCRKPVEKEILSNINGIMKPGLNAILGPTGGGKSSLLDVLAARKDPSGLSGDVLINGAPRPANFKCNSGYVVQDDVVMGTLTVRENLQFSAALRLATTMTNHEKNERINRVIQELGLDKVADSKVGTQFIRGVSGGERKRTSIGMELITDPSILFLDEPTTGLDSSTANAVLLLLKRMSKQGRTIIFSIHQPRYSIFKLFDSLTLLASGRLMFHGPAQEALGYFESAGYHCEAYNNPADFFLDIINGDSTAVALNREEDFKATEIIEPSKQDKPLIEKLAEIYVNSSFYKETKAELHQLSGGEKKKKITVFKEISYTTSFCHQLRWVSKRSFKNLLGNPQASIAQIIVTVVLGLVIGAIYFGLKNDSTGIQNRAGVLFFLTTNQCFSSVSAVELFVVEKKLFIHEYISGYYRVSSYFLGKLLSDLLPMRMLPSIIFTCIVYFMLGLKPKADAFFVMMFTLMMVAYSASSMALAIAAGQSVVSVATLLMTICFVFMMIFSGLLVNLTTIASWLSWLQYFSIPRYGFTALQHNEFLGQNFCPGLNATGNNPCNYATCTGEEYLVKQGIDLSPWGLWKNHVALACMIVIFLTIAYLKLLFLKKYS
Description: Effect on human ABCG2 transporter preincubated for 2 mins followed by ATP addition assessed as basal ATPase activity at 100 nM and measured after 20 mins by colorimetric assay relative to control. The note with it: read-out: Activity. Summed up: (§1)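 Total membrane vesicles from High-Five insect cells expressing human ABCG2 (hypotonic lysis, differential centrifugation), 10 μg protein/tube, in MES-Tris pH 6.8 buffer with KCl, MgCl2, NaN3, EGTA, ouabain, DTT. Compound in DMSO added ± sodium orthovanadate (0.3 mM), DMSO control. Preincubated 2 min at 37°C, then 5 mM ATP, 20 min. SDS stop, Pi measured colorimetrically. Three independent experiments in duplicate, mean ± SE.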
Consider `CCOC(=O)[C@]12C[C@@H]1[C@@H](n1cnc3c(NC)nc(C#Cc4ccc(F)s4)nc31)[C@H](O)[C@@H]2O`, for which the activity at 20 min, 0.1 µM was not above 30%.

With `CNc1nc(C#Cc2ccc(Cl)s2)nc2c1ncn2[C@@H]1O[C@H](C(=O)OC)[C@@H](O)[C@H]1O`, the activity at 20 min, 0.1 µM was not above 30%.

With `CNc1nc(C#Cc2ccc(Cl)s2)nc2c1ncn2[C@@H]1C2CC2(C(=O)OC(C)C)[C@@H](O)[C@H]1O` (single isomer, unassigned), the activity at 20 min, 0.1 µM was not above 30%.

Consider `CCOC(=O)C12CC1[C@@H](n1ccc3c(NC4CC4)nc(C#Cc4ccccc4)nc31)[C@H](O)[C@@H]2O` (single isomer, unassigned), for which the activity at 20 min, 0.1 µM was not above 30%.

With `CCOC(=O)C12CC1[C@@H](n1ccc3c(NC)nc(I)nc31)[C@H](O)[C@@H]2O` (single isomer, unassigned), the activity at 20 min, 0.1 µM is not above 30%.

`CNc1nc(C#Cc2ccc(Cl)s2)nc2c1ncn2[C@@H]1C2CC2(C(=O)OCCC2CCCCC2)[C@@H](O)[C@H]1O` (single isomer, unassigned): the activity at 20 min, 0.1 µM was not above 30%.

Consider `CCOC(=O)C12CC1[C@@H](n1ccc3c(NCC4CC4)nc(C#Cc4ccccc4)nc31)[C@H](O)[C@@H]2O` (single isomer, unassigned), for which the activity at 20 min, 0.1 µM was not above 30%.

`CNc1nc(C#Cc2ccc(Cl)s2)nc2c1ncn2[C@@H]1C2CC2(C(=O)OCCC(C)C)[C@@H](O)[C@H]1O` (single isomer, unassigned): the activity at 20 min, 0.1 µM was not above 30%.

For the compound `CCOC(=O)C12CC1[C@@H](n1cnc3c(NC)nc(C#Cc4ccc(Cl)s4)cc31)[C@H](O)[C@@H]2O` (single isomer, unassigned), the activity at 20 min, 0.1 µM was not above 30%.

For `CCCCOC(=O)C12CC1[C@@H](n1cnc3c(NC)nc(C#Cc4ccc(Cl)s4)nc31)[C@H](O)[C@@H]2O` (single isomer, unassigned), the activity at 20 min, 0.1 µM was not above 30%.

As for `CCOC(=O)C12CC1[C@@H](n1cnc3c(NC)cc(C#Cc4ccc(Cl)s4)nc31)[C@H](O)[C@@H]2O` (single isomer, unassigned), the activity at 20 min, 0.1 µM was not above 30%.

For the compound `CNc1nc(C#Cc2ccc(Cl)s2)nc2c1ncn2[C@H]1[C@H](O)[C@H](O)[C@@]2(C(=O)OCCc3ccccc3)C[C@H]12`, the activity at 20 min, 0.1 µM is not above 30%.

The target in a further data set is T1, ABCG2. Description: Activation of human ABCG2-mediated ATPase activity preincubated for 2 mins followed by ATP addition at 100 nM and measured after 20 mins by colorimetric assay relative to control. The note with it: read-out: Activity. Summed up:
as §1
As to `CCCOC(=O)C12CC1[C@@H](n1cnc3c(NC)nc(C#Cc4ccc(Cl)s4)nc31)[C@H](O)[C@@H]2O` (single isomer, unassigned), the activity at 20 min, 0.1 µM came to 33.9%.

In the case of `CCOC(=O)C12CC1[C@@H](n1cnc3c(NCCc4ccc(OC)c(O)c4)nc(C#Cc4ccc(Cl)s4)nc31)[C@H](O)[C@@H]2O` (single isomer, unassigned), the activity at 20 min, 0.1 µM is 64.3%.

As for `CNc1nc(C#Cc2ccc(Cl)s2)nc2c1ncn2[C@H]1[C@H](O)[C@H](O)[C@@]2(C(=O)OCCCc3ccccc3)C[C@H]12`, the activity at 20 min, 0.1 µM was determined as 38.8%.

As to `Clc1cccc(CNC2=NC(C#Cc3ccc(Cl)s3)=NC3=NC=NC32)c1` (stereo unspecified), the activity at 20 min, 0.1 µM is 40.5%.

Consider `CCOC(=O)C12CC1[C@@H](n1cnc3c(NCCc4ccc(O)c(OC)c4)nc(C#Cc4ccc(Cl)s4)nc31)[C@H](O)[C@@H]2O` (single isomer, unassigned), for which the activity at 20 min, 0.1 µM amounted to 59.3%.

For `CCOC(=O)C12CC1[C@@H](n1ccc3c(NC)nc(C#Cc4ccc(Cl)s4)nc31)[C@H](O)[C@@H]2O` (single isomer, unassigned), the activity at 20 min, 0.1 µM came to 41%.

For `CCOC(=O)C12CC1[C@@H](n1ccc3c(NCCCc4ccccc4)nc(C#Cc4ccc(Cl)s4)nc31)[C@H](O)[C@@H]2O` (single isomer, unassigned), the activity at 20 min, 0.1 µM is 45.5%.

Turning to `CNc1nc(C#Cc2ccc(Cl)s2)nc2c1ncn2[C@@H]1C2CC2(C(=O)Oc2ccccc2)[C@@H](O)[C@H]1O` (single isomer, unassigned), the activity at 20 min, 0.1 µM was 50.3%.

For the compound `CCOC(=O)C12C[C@@H]1[C@@H](n1ccc3c(NCCCc4ccccc4)nc(C#Cc4ccccc4)nc31)[C@H](O)[C@@H]2O` (single isomer, unassigned), the activity at 20 min, 0.1 µM stood at 37.9%.
